Converted amounts (≈) assume the structure as drawn. Where a SMILES comes first, the peptide text is derived from it. [ ]: non-standard residue; d: D form. The star is where a group is joined. Palmitoyl = CCCCCCCCCCCCCCCC(=O)*; Lauroyl = CCCCCCCCCCCC(=O)*; Decanoyl = CCCCCCCCCC(=O)*; 3Abz = Nc1cccc(C(=O)O)c1; Orn = NCCC[CH](N)C(=O)O
Columns and labels:
Aspergillus niger = experiment: Antifungal activity against Aspergillus niger ATCC 64028 after 24 hrs by M27-A method; type: functional; settings: ATCC 64028, 24 h
Method in brief: (§1)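 Fungi at 2.5×10^3 cfu/mL in RPMI 1640 (L-glutamine, no glucose or NaHCO3, buffered pH 7.0 with 0.165 M MOPS), mixed 1:1 with serial 2-fold aqueous dilutions. Incubated at 37 °C with shaking, 24 h for Aspergillus, 48-72 h for Candida and Cryptococcus; A600 read. MIC taken as lowest concentration with no growth.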

Candida albicans [1] = experiment: Antifungal activity against fluconazole-resistant Candida albicans PGI/ DML0109 clinical isolate after 48 to 72 hrs by M27-A method; type: functional
Method in brief: (§2)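 Fungi at 2.5×10^3 cfu/mL in RPMI 1640 (L-glutamine, no glucose or NaHCO3, pH 7.0 with 0.165 M MOPS). Mixed 1:1 with serial 2-fold dilutions in water, incubated at 37 °C with shaking, 24 h for A. fumigatus and 48–72 h for C. albicans. Growth read by absorbance at 600 nm. MIC taken as the lowest concentration with no growth.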

[2] = Hemolytic activity in human RBCs; type: ADME, cell-based, Erythrocyte; settings: red blood cells (RBCs)
Method in brief: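 Washed fresh human erythrocytes, 4% (v/v) in PBS (35 mM phosphate, 150 mM NaCl, pH 7.2), mixed 1:1 with 2-fold dilutions in PBS. Incubated 1 h at 37 °C without agitation, then centrifuged at 1000 g for 5 min. Supernatant hemoglobin read at 440 nm; % hemolysis = 100(A−A0)/(At−A0).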

Staphylococcus aureus [3] = experiment: Antibacterial activity against methicillin-resistant Staphylococcus aureus PGI/ DML03149 clinical isolate after 18 hrs by micro dilution broth assay; type: functional; settings: PGI/ DML03149, 18 h
Staphylococcus aureus [4] = experiment: Antibacterial activity against Staphylococcus aureus MTCC 3160 after 18 hrs by micro dilution broth assay; type: functional; settings: MTCC 3160, 18 h
Method in brief: (§3)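 Broth microdilution (modified CLSI): mid-log inoculum at 10^5 CFU/mL in Mueller-Hinton broth; serial 2-fold dilutions of sample in 0.001% acetic acid with 0.2% BSA added. Incubated overnight at 37 °C with agitation; A600 read at 18 h. Drug-free culture and uninoculated broth as controls; triplicate.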

Escherichia coli [5] = experiment: Antibacterial activity against imipenem-resistant Escherichia coli PGI/ DML02292 clinical isolate after 18 hrs by micro dilution broth assay; type: functional; settings: PGI/ DML02292, 18 h
Pseudomonas aeruginosa = experiment: Antibacterial activity against Pseudomonas aeruginosa MTCC 2295 after 18 hrs by micro dilution broth assay; type: functional; settings: MTCC 2295, 18 h; method in brief: as §3
Cryptococcus neoformans = experiment: Antifungal activity against Cryptococcus neoformans ATCC 2344 after 48 to 72 hrs by M27-A method; type: functional; method in brief: as §1
Escherichia coli [6] = experiment: Antibacterial activity against Escherichia coli MTCC 0723 after 18 hrs by micro dilution broth assay; type: functional; settings: MTCC 0723, 18 h; method in brief: as §3
Aspergillus fumigatus [7] = experiment: Antifungal activity against fluconazole-resistant Aspergillus fumigatus IGMC/LM1/0336 after 24 hrs by M27-A method; type: functional; settings: IGMC/LM1/0336, 24 h; method in brief: as §2
Bacillus subtilis = experiment: Antibacterial activity against Bacillus subtilis MTCC 2763 after 18 hrs by micro dilution broth assay; type: functional; settings: MTCC 2763, 18 h; method in brief: as §3
Candida albicans [8] = experiment: Antifungal activity against Candida albicans ATCC 24433 after 48 to 72 hrs by M27-A method; type: functional; method in brief: as §1
Aspergillus fumigatus [9] = experiment: Antifungal activity against Aspergillus fumigatus ATCC 42203 after 24 hrs by M27-A method; type: functional; settings: ATCC 42203, 24 h; method in brief: as §1
[10] = Therapeutic index, ratio of HC50 for human RBCs to MIC for Staphylococcus aureus MTCC 3160; settings: red blood cells (RBCs), read-out: TI
[11] = Therapeutic index, ratio of HC50 for human RBCs to MIC for Escherichia coli MTCC 0723; settings: red blood cells (RBCs), read-out: TI
[12] = Membrane permeabilization activity assessed as release of calcein from PE/PG liposomes at 20 ug/ml after 5 mins by spectrofluorimetry; type: ADME
Method in brief: (§4)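 Calcein-loaded LUVs, PE/PG (bacterial mimic) or PC/PE/PI/ergosterol (fungal mimic), exposed to 1-20 μg/mL for 5 min before fluorescence reading. Triton X-100 in Tris-HCl/NaCl/EDTA buffer sets 100% leakage; % leakage = 100(F−F0)/(Ft−F0). Run in triplicate, two independent experiments, mean ± SD.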

[13] = Membrane permeabilization activity assessed as release of calcein from PC/PE/PI/ergosterol liposomes at 20 ug/ml after 5 mins by spectrofluorimetry; type: ADME; method in brief: as §4
[14] = Membrane permeabilization activity assessed as release of calcein from PE/PG liposomes at 4 ug/ml after 5 mins by spectrofluorimetry; type: ADME; method in brief: as §4
[15] = Membrane permeabilization activity assessed as release of calcein from PC/PE/PI/ergosterol liposomes at 4 ug/ml after 5 mins by spectrofluorimetry; type: ADME; method in brief: as §4

| SMILES | MIC (Aspergillus niger) | MIC (Candida albicans [1]) | HC50 [2] | MIC (Staphylococcus aureus [3]) | MIC (Staphylococcus aureus [4]) | MIC (Escherichia coli [5]) | MIC (Pseudomonas aeruginosa) | MIC (Cryptococcus neoformans) | MIC (Escherichia coli [6]) | MIC (Aspergillus fumigatus [7]) | MIC (Bacillus subtilis) | MIC (Candida albicans [8]) | MIC (Aspergillus fumigatus [9]) | selectivity ratio [10] | selectivity ratio [11] | Activity [12] | Activity [13] | Activity [14] | Activity [15] |
| --- | --- | --- | --- | --- | --- | --- | --- | --- | --- | --- | --- | --- | --- | --- | --- | --- | --- | --- | --- |
| CCCCCCCCCC(=O)Nc1cccc(C(=O)NC(CCCN)C(=O)NC(CCCN)C(=O)NC(CCCN)C(N)=O)c1 (stereo unspecified) | 50 µg/mL (≈ 79 µM) | 75 µg/mL (≈ 119 µM) | > 1000 µg/mL | 50 µg/mL (≈ 79 µM) | 31.2 µg/mL (≈ 49.3 µM) | 70 µg/mL (≈ 111 µM) | 50 µg/mL (≈ 79 µM) | 75 µg/mL (≈ 119 µM) | 62.5 µg/mL (≈ 98.8 µM) | 30 µg/mL (≈ 47.4 µM) | 125 µg/mL (≈ 198 µM) | 62.5 µg/mL (≈ 98.8 µM) | 31.5 µg/mL (≈ 49.8 µM) |  |  |  |  |  |  |
| O=C(O)c1cn(C2CC2)c2cc(N3CCNCC3)c(F)cc2c1=O [CIPROFLOXACIN] |  |  |  |  | 0.2 µg/mL (≈ 0.604 µM) |  | 0.3 µg/mL (≈ 0.905 µM) |  |  |  | 0.5 µg/mL (≈ 1.51 µM) |  |  |  |  |  |  |  |  |
| CCCCCCCCCCCC(=O)Nc1cccc(C(=O)NC(CCCN)C(=O)NC(CCCN)C(=O)NC(CCCN)C(=O)NC(CCCN)C(N)=O)c1 (stereo unspecified) ({Lauroyl-3Abz}-[Orn][Orn][Orn][Orn]-NH2; configuration not given here) | 6.25 µg/mL (≈ 8.06 µM) | 7.5 µg/mL (≈ 9.68 µM) | 750 µg/mL | 3.25 µg/mL (≈ 4.19 µM) | 2.5 µg/mL (≈ 3.23 µM) | 5.5 µg/mL (≈ 7.1 µM) | 1.5 µg/mL (≈ 1.94 µM) | 10.5 µg/mL (≈ 13.5 µM) | 1.5 µg/mL (≈ 1.94 µM) | 5.5 µg/mL (≈ 7.1 µM) | 15.5 µg/mL (≈ 20 µM) | 5.5 µg/mL (≈ 7.1 µM) | 5 µg/mL (≈ 6.45 µM) | 300 | 500 |  |  |  |  |
| CCCCCCCCCCCC(=O)Nc1cccc(C(=O)NC(CCCN)C(=O)NC(CCCN)C(=O)NC(CCCN)C(N)=O)c1 (stereo unspecified) | 15 µg/mL (≈ 22.7 µM) | 15 µg/mL (≈ 22.7 µM) | 900 µg/mL | 12 µg/mL (≈ 18.2 µM) | 6.25 µg/mL (≈ 9.46 µM) | 10.5 µg/mL (≈ 15.9 µM) | 4.5 µg/mL (≈ 6.81 µM) | 12.5 µg/mL (≈ 18.9 µM) | 12.5 µg/mL (≈ 18.9 µM) | 12.5 µg/mL (≈ 18.9 µM) | 100 µg/mL (≈ 151 µM) | 15.5 µg/mL (≈ 23.5 µM) | 10 µg/mL (≈ 15.1 µM) | 144 | 72 |  |  |  |  |
| CCCCCCCCCCCCCC(=O)Nc1cccc(C(=O)NC(CCCN)C(=O)NC(CCCN)C(=O)NC(CCCN)C(N)=O)c1 (stereo unspecified) | 5 µg/mL (≈ 7.26 µM) | 6.25 µg/mL (≈ 9.07 µM) | 750 µg/mL | 4.5 µg/mL (≈ 6.53 µM) | 3.1 µg/mL (≈ 4.5 µM) | 4 µg/mL (≈ 5.81 µM) | 2.5 µg/mL (≈ 3.63 µM) | 10 µg/mL (≈ 14.5 µM) | 2.25 µg/mL (≈ 3.27 µM) | 6.25 µg/mL (≈ 9.07 µM) | 15.5 µg/mL (≈ 22.5 µM) | 5.5 µg/mL (≈ 7.98 µM) | 4.5 µg/mL (≈ 6.53 µM) | 242 | 333 |  |  |  |  |
| CCCCCCCCCCCCCCCCCC(=O)Nc1cccc(C(=O)NC(CCCN)C(=O)NC(CCCN)C(=O)NC(CCCN)C(N)=O)c1 (stereo unspecified) | 3.5 µg/mL (≈ 4.7 µM) | 2 µg/mL (≈ 2.68 µM) | 250 µg/mL | 10.5 µg/mL (≈ 14.1 µM) | 12.5 µg/mL (≈ 16.8 µM) | 7.5 µg/mL (≈ 10.1 µM) | 10 µg/mL (≈ 13.4 µM) | 6.5 µg/mL (≈ 8.72 µM) | 6.25 µg/mL (≈ 8.39 µM) | 2.5 µg/mL (≈ 3.36 µM) | 25 µg/mL (≈ 33.6 µM) | 2.25 µg/mL (≈ 3.02 µM) | 2 µg/mL (≈ 2.68 µM) | 20 | 40 |  |  |  |  |
| CCCCCCCCCCCCCCCC(=O)Nc1cccc(C(=O)NC(CCCN)C(=O)NC(CCCN)C(=O)NC(CCCN)C(N)=O)c1 (stereo unspecified) | 4.25 µg/mL (≈ 5.93 µM) | 3.5 µg/mL (≈ 4.88 µM) | 450 µg/mL | 5 µg/mL (≈ 6.97 µM) | 5 µg/mL (≈ 6.97 µM) | 4.5 µg/mL (≈ 6.28 µM) | 5.5 µg/mL (≈ 7.67 µM) | 3.5 µg/mL (≈ 4.88 µM) | 3.5 µg/mL (≈ 4.88 µM) | 5 µg/mL (≈ 6.97 µM) | 20 µg/mL (≈ 27.9 µM) | 3 µg/mL (≈ 4.18 µM) | 3.5 µg/mL (≈ 4.88 µM) | 90 | 129 |  |  |  |  |
| CCCCCCCCCCCCCCCC(=O)Nc1cccc(C(=O)NC(CCCN)C(=O)NC(CCCN)C(=O)NC(CCCN)C(=O)NC(CCCN)C(N)=O)c1 (stereo unspecified) ({Palmitoyl-3Abz}-[Orn][Orn][Orn][Orn]-NH2; configuration not given here) | 3.1 µg/mL (≈ 3.73 µM) | 3.5 µg/mL (≈ 4.21 µM) | 350 µg/mL | 5 µg/mL (≈ 6.02 µM) | 3 µg/mL (≈ 3.61 µM) | 3.5 µg/mL (≈ 4.21 µM) | 3.1 µg/mL (≈ 3.73 µM) | 5 µg/mL (≈ 6.02 µM) | 2 µg/mL (≈ 2.41 µM) | 3.5 µg/mL (≈ 4.21 µM) | 20 µg/mL (≈ 24.1 µM) | 2 µg/mL (≈ 2.41 µM) | 1.5 µg/mL (≈ 1.8 µM) | 117 | 175 |  |  |  |  |
| C[C@@H]1[C@H](O)[C@@H](C)/C=C/C=C/C=C/C=C/C=C/C=C/C=C/[C@H](O[C@@H]2O[C@H](C)[C@@H](O)[C@H](N)[C@@H]2O)C[C@@H]2O[C@](O)(C[C@@H](O)C[C@@H](O)[C@H](O)CC[C@@H](O)C[C@@H](O)CC(=O)O[C@H]1C)C[C@H](O)[C@H]2C(=O)O [AMPHOTERICIN B] | 0.5 µg/mL (≈ 0.541 µM) | 0.7 µg/mL (≈ 0.758 µM) |  |  |  |  |  | 0.3 µg/mL (≈ 0.325 µM) |  | 0.9 µg/mL (≈ 0.974 µM) |  | 0.5 µg/mL (≈ 0.541 µM) | 0.3 µg/mL (≈ 0.325 µM) |  |  |  |  |  |  |
| CCCCCCCCCC(=O)Nc1cccc(C(=O)NC(CCCN)C(=O)NC(CCCN)C(=O)NC(CCCN)C(=O)NC(CCCN)C(N)=O)c1 (stereo unspecified) ({Decanoyl-3Abz}-[Orn][Orn][Orn][Orn]-NH2; configuration not given here) | 31.5 µg/mL (≈ 42.2 µM) | 50 µg/mL (≈ 66.9 µM) | 1000 µg/mL | 35 µg/mL (≈ 46.9 µM) | 20 µg/mL (≈ 26.8 µM) | 25 µg/mL (≈ 33.5 µM) | 25 µg/mL (≈ 33.5 µM) | 50 µg/mL (≈ 66.9 µM) | 17.5 µg/mL (≈ 23.4 µM) | 25 µg/mL (≈ 33.5 µM) | 100 µg/mL (≈ 134 µM) | 50 µg/mL (≈ 66.9 µM) | 25 µg/mL (≈ 33.5 µM) | 50 | 57.1 | 67% | 45% | 11% | 17% |

— ChEMBL document CHEMBL3351820, “Development of novel membrane active lipidated peptidomimetics active against drug resistant clinical isolates” (Bioorg Med Chem, 2014)
